Reference: ChEMBL document CHEMBL4033671, “Synthesis and biological evaluation of N-(carbobenzyloxy)-l-phenylalanine and N-(carbobenzyloxy)-l-aspartic acid-β-benzyl ester derivatives as potent topoisomerase IIα inhibitors” (Bioorg Med Chem, 2017)

Tests used:
[1] = target: T1, DNA topoisomerase 2-alpha (Homo sapiens, UniProt P11388); assay: Inhibition of human recombinant topoisomerase-2alpha expressed in Escherichia coli assessed as decrease in relaxation of supercoiled DNA pBR322 at 20 uM after 30 mins by ethidium bromide staining-based agarose gel electrophoresis relative to control
T1 sequence (P11388 whole entry): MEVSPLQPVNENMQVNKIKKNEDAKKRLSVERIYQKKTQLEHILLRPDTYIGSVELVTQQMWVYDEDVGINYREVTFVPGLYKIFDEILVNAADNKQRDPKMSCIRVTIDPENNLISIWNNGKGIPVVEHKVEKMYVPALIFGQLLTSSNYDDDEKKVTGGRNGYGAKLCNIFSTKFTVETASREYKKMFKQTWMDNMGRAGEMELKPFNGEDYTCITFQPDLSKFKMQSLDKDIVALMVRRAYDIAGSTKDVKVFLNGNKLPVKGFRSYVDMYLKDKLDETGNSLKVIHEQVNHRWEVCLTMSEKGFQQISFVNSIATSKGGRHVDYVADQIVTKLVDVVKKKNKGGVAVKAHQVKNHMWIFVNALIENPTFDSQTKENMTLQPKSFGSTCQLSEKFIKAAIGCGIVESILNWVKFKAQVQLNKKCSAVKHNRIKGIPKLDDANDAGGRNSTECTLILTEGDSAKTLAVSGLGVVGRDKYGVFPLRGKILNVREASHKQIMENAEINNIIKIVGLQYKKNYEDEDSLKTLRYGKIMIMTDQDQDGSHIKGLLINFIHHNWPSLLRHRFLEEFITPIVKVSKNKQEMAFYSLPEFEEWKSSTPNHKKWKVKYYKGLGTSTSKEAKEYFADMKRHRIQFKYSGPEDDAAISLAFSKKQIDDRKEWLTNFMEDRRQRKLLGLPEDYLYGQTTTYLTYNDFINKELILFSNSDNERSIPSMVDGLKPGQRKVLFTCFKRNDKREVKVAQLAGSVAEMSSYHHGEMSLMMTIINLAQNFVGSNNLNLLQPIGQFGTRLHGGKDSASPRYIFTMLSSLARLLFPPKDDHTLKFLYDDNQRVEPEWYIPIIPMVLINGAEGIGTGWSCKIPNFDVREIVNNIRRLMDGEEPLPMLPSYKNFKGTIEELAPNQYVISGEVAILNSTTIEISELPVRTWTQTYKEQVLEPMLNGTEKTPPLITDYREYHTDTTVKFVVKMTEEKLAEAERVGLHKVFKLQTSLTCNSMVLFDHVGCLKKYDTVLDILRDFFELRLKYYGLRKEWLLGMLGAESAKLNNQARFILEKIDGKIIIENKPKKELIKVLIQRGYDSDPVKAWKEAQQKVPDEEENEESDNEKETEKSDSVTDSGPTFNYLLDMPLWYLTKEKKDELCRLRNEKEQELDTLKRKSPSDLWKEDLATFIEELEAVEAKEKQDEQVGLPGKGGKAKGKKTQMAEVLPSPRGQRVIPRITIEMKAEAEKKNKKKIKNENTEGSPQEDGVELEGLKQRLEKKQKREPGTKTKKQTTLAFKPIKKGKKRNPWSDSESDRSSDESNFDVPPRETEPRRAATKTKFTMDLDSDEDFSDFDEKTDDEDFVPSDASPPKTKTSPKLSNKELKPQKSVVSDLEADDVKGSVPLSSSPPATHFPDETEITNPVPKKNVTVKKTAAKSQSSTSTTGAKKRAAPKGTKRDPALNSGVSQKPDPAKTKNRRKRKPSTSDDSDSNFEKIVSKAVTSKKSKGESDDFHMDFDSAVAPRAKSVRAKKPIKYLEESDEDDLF
Procedure, shortened: (§1)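 Relaxation of 500 ng supercoiled pBR322 by 1 unit human topoisomerase I or IIα in reaction buffer, with or without compound (100 µM; 20 µM for selected compounds). Incubated 37 °C for 30 min, stopped with 0.77% SDS/77 mM EDTA. Products run on 1% agarose in TBE at 83 V for 60 min, stained 30 min in ethidium bromide (0.5 µg/mL), imaged under UV; percent inhibition recorded.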

MCF7 = assay: Antiproliferative activity against human MCF7 cells after 48 hrs by MTT assay; format: functional, cell-based; details: MCF7, 48 h
Procedure, shortened: (§2)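 Cells seeded at 5×10⁴ per well, left 12 h, then exposed to serial dilutions (final 0, 5.0, 10.0, 20.0, 40.0, 80.0, 100.0 µM) for 48 h. MTT (5.0 mg/mL stock, 10 µL) added for 4 h, formazan dissolved in DMSO, absorbance read at 490 nm. Inhibition = (1−A_treatment/A_control)×100%; IC50 is the concentration giving 50% growth inhibition. Triplicate wells, at least three independent experiments, mean ± SD.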

[2] = target: T2, DNA topoisomerase 1 (Homo sapiens) (UniProt P11387); assay: Inhibition of human recombinant topoisomerase-1 assessed as decrease in relaxation of supercoiled DNA pBR322 at 20 uM after 30 mins by ethidium bromide staining-based agarose gel electrophoresis relative to control; procedure, shortened: as §1
T2 sequence (whole entry): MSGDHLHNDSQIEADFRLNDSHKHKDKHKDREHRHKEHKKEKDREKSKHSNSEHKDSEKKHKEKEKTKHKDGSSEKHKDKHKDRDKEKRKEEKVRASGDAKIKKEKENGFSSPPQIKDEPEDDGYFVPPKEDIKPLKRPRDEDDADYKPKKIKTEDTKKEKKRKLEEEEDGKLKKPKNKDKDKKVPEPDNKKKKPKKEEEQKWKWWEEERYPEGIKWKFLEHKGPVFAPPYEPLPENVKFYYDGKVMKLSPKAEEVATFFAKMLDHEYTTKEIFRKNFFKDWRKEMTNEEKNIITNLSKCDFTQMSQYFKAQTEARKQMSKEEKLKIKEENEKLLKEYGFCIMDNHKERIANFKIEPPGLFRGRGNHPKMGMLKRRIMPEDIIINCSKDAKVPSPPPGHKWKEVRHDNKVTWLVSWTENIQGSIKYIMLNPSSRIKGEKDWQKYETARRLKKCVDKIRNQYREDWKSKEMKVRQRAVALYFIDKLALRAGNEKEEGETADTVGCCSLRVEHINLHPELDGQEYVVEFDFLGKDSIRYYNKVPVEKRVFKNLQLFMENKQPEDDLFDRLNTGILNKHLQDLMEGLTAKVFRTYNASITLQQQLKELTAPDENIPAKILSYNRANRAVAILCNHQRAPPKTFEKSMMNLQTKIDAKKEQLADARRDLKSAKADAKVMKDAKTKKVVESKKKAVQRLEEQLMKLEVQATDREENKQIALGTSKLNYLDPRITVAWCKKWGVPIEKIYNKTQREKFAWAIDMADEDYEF

A549 = assay: Antiproliferative activity against human A549 cells after 48 hrs by MTT assay; format: functional, cell-based; details: A549, 48 h; procedure, shortened: as §2
[3] = target: T2, DNA topoisomerase 1 (Homo sapiens); assay: Inhibition of human recombinant topoisomerase-1 assessed as decrease in relaxation of supercoiled DNA pBR322 at 100 uM after 30 mins by ethidium bromide staining-based agarose gel electrophoresis relative to control; procedure, shortened: as §1
MGC-803 = assay: Antiproliferative activity against human MGC803 cells after 48 hrs by MTT assay; format: functional, cell-based; details: MGC-803, 48 h; procedure, shortened: as §2
[4] = target: T1, DNA topoisomerase 2-alpha; assay: Inhibition of human recombinant topoisomerase-2alpha expressed in Escherichia coli assessed as decrease in relaxation of supercoiled DNA pBR322 at 100 uM after 30 mins by ethidium bromide staining-based agarose gel electrophoresis relative to control; procedure, shortened: as §1
HeLa = assay: Antiproliferative activity against human HeLa cells after 48 hrs by MTT assay; format: functional, cell-based; procedure, shortened: as §2
[5] = target: T1, DNA topoisomerase 2-alpha; assay: Inhibition of human recombinant topoisomerase-2alpha expressed in Escherichia coli assessed as decrease in relaxation of supercoiled DNA pBR322 after 30 mins by ethidium bromide staining-based agarose gel electrophoresis; procedure, shortened: as §1

Structure (SMILES) | inhibition [1] | IC50 (MCF7) | inhibition [2] | IC50 (A549) | inhibition [3] | IC50 (MGC-803) | inhibition [4] | IC50 (HeLa) | IC50 [5]
O=C(C[C@H](NC(=O)OCc1ccccc1)C(=O)N[C@H](COC(=O)c1ccccc1)Cc1ccccc1)OCc1ccccc1 | 20.1% | 40 µM |  | 46 µM | -0% | 32.5 µM | 68.4% | 27.9 µM | 
COc1cc([C@@H]2c3cc4c(cc3[C@@H](O[C@@H]3O[C@@H]5CO[C@@H](C)O[C@H]5[C@H](O)[C@H]3O)[C@H]3COC(=O)[C@H]23)OCO4)cc(OC)c1O [ETOPOSIDE] |  | 24 µM |  | 19.8 µM |  | 20.9 µM |  | 15.9 µM | 
O=C(N[C@@H](Cc1ccccc1)C(=O)N[C@H](COC(=O)c1ccccc1Cl)Cc1ccccc1)OCc1ccccc1 |  | 43 µM |  | > 50 µM | -0% | 43.1 µM | 4.1% | > 50 µM | 
COc1ccc(C(=O)OC[C@H](Cc2ccccc2)NC(=O)[C@H](Cc2ccccc2)NC(=O)OCc2ccccc2)cc1OC | 28.1% | 41.5 µM |  | > 50 µM | 5.4% | 40.3 µM | 83.2% | 34.5 µM | 
CCC(=O)OC[C@H](Cc1ccccc1)NC(=O)[C@H](Cc1ccccc1)NC(=O)OCc1ccccc1 | 45.6% | > 50 µM |  | > 50 µM | -0% | > 50 µM | 86.1% | > 50 µM | 
CC[C@@]1(O)C(=O)OCc2c1cc1n(c2=O)Cc2cc3ccccc3nc2-1 [CAMPTOTHECIN] |  | 28.7 µM |  | 13.6 µM |  | 9.45 µM |  | 10.1 µM | 
O=C(C[C@H](NC(=O)OCc1ccccc1)C(=O)N[C@H](COC(=O)c1ccccc1Cl)Cc1ccccc1)OCc1ccccc1 |  | > 50 µM |  | > 50 µM | -0% | > 50 µM | 41.4% | > 50 µM | 

Results, then the compound that gave them:

inhibition [1] | IC50 (MCF7) | inhibition [2] | IC50 (A549) | inhibition [3] | IC50 (MGC-803) | inhibition [4] | IC50 (HeLa) | IC50 [5] | Structure (SMILES)
19.7% | 40.6 µM | -0% | > 50 µM | 45.2% | > 50 µM | 63.8% | 49.9 µM |  | CCC(=O)OC[C@H](Cc1ccccc1)NC(=O)[C@H](CC(=O)OCc1ccccc1)NC(=O)OCc1ccccc1
42.1% | 39.2 µM |  | > 50 µM | 7.3% | 42.8 µM | 62.8% | 39.4 µM |  | Cc1ccccc1C(=O)OC[C@H](Cc1ccccc1)NC(=O)[C@H](Cc1ccccc1)NC(=O)OCc1ccccc1
 |  |  |  |  |  |  |  | 27 µM | O=C(O)C[C@H](NC(=O)OCc1ccccc1)C(=O)O
25.6% | 41.1 µM | -0% | 48.8 µM | 29.5% | 38.7 µM | 75.7% | 30.2 µM |  | O=C(N[C@@H](Cc1ccccc1)C(=O)N[C@H](COC(=O)c1ccccc1)Cc1ccccc1)OCc1ccccc1
 | 36.2 µM |  | 42.4 µM | -0% | 38.4 µM | 3.2% | 22.6 µM |  | O=C(N[C@@H](Cc1ccccc1)C(=O)N[C@H](COC(=O)c1ccc(Cl)cc1)Cc1ccccc1)OCc1ccccc1
51.2% | 22.1 µM |  | 29.9 µM | 9.5% | 28.1 µM | 92.9% | 17.6 µM |  | O=C(C[C@H](NC(=O)OCc1ccccc1)C(=O)N[C@H](COC(=O)c1ccc(Cl)cc1)Cc1ccccc1)OCc1ccccc1
49.8% | 27.9 µM | -0% | 47.6 µM | 20.2% | 42.3 µM | 84.6% | 39.6 µM |  | COc1ccc(C(=O)OC[C@H](Cc2ccccc2)NC(=O)[C@H](CC(=O)OCc2ccccc2)NC(=O)OCc2ccccc2)cc1OC
 | 41.7 µM |  | > 50 µM | -0% | > 50 µM | 28.2% | 44.7 µM |  | Cc1ccccc1C(=O)OC[C@H](Cc1ccccc1)NC(=O)[C@H](CC(=O)OCc1ccccc1)NC(=O)OCc1ccccc1
 | 47.1 µM | -0% | > 50 µM | 15% | > 50 µM | 6.7% | > 50 µM |  | CC(=O)OC[C@H](Cc1ccccc1)NC(=O)[C@H](CC(=O)OCc1ccccc1)NC(=O)OCc1ccccc1
